Laboratory results reported in ChEMBL document CHEMBL4680229, “Design, synthesis and bioactivity study of N-salicyloyl tryptamine derivatives as multifunctional agents for the treatment of neuroinflammation” (Eur J Med Chem, 2020).
The source made the active and inactive calls. No cut-off for these calls is given here.

What was measured:
[1] = test system: C6; test: Inhibition of LPS-induced NO production in rat C6 cells incubated for 24 hrs by Griess reagent based assay; type: functional, cell-based; details: C6, 24 h
Method in brief: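 C6 cells at 5×10^5 cells/mL, LPS 10 μg/mL plus compound at 2.5–40 μM final for 24 h. Nitrite measured with Griess reagent at 540 nm against a NaNO2 standard; IC50 from three repeats.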

[2] = test system: C6; test: Cytotoxicity against rat C6 cells assessed as reduction in cell viability after 24 hrs by MTT assay; type: cell-based; details: C6, 24 h
Method in brief: (§1)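 C6 or BV2 cells seeded at 1–5×10^5 per well; after 12 h exposed to 0, 6.25, 12.5, 25, 50 or 100 μM (final, DMSO <0.4%) for 24 h. MTT added for 4 h, dissolved in DMSO, read at 570 nm. IC50 as mean of three independent experiments run in triplicate.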

[3] = Inhibition of LPS-induced NO production in mouse BV-2 cells incubated for 24 hrs by Griess reagent based assay; type: functional, cell-based; details: BV-2, 24 h
Method in brief: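 BV2 cells at 5×10^5 cells/mL, LPS 1 μg/mL plus compound at 2.5–40 μM final for 24 h. Supernatant nitrite measured with Griess reagent for 15 min at room temperature in the dark, 540 nm, against a NaNO2 standard curve; IC50 from three repeats.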

[4] = molecular target: Prostaglandin G/H synthase 2 (Homo sapiens) (UniProt P35354); test: Inhibition of human COX2 assessed as reduction in PGF2alpha formation using arachidonic acid as substrate incubated for 10 mins by ELISA
[5] = test system: BV-2; test: Cytotoxicity against mouse BV-2 cells assessed as reduction in cell viability after 24 hrs by MTT assay; type: cell-based; details: BV-2, 24 h; method in brief: as §1
[6] = organism: Homo sapiens; test: Selectivity index, ratio of IC50 for inhibition of human COX1 to IC50 for inhibition of human COX2
[7] = molecular target: Prostaglandin G/H synthase 1 (Homo sapiens) (UniProt P23219); test: Inhibition of human COX1 assessed as reduction in PGF2alpha formation using arachidonic acid as substrate incubated for 10 mins by ELISA
[8] = Half life in Sprague-Dawley rat at 50 mg/kg, ip up to 24 hrs by LC-MS analysis; type: ADME, organism-based; details: in vivo
Method in brief: (§2)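 Male Sprague-Dawley rats, six per group, single 50 mg/kg intraperitoneal dose; parameters derived by non-compartmental analysis using the linear trapezoidal method; mean ± SD, n = 6.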

[9] = Antioxidant activity assessed as DPPH radical scavenging activity incubated for 30 mins; type: functional
Method in brief: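 Compound in ethanol at 2.5–40 μM final, mixed 1:1 with 700 μmol/L ethanolic DPPH; 30 min in the dark at room temperature, absorbance at 515 nm. Serotonin used as standard; EC50 from three independent experiments.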

[10] = Cmax in Sprague-Dawley rat at 50 mg/kg, ip up to 24 hrs by LC-MS analysis; type: ADME, organism-based; set-up: route intraperitoneal, dose 50 mg/kg, time <=24; details: in vivo; method in brief: as §2
[11] = Tmax in Sprague-Dawley rat at 50 mg/kg, ip up to 24 hrs by LC-MS analysis; type: ADME, organism-based; details: in vivo; method in brief: as §2
[12] = Induction of apoptosis in LPS-induced hippocampal neuroinflammatory Kunming mouse model at 50 mg/kg, ip administered bid for 6 days by Nissl staining based microscopic method; type: organism-based; details: in vivo, 144 h, time 6 day
Method in brief: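 Male Kunming mice (8 weeks, 20–25 g, n = 10/group) were anaesthetised with i.p. chloral hydrate, then given LPS (3 μL of 10 mg/mL) into the lateral ventricle at 0.5 μL/min; sham mice received 3 μL saline. Compound was then given i.p. at 50 mg/kg in saline with 1% methyl cellulose for six consecutive days. Behaviour and deaths were recorded, and hippocampal slices were Nissl-stained.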

[13] = test system: Mus musculus; test: Antiinflammatory activity against LPS-induced hippocampal neuroinflammatory Kunming mouse model assessed as reduction in GFAP level in hippocampus at 50 mg/kg, ip administered bid for 6 days by DAPI staining based microscopic method; type: functional, organism-based; details: time 6.0 day
[14] = test system: BV-2; test: Antiinflammatory activity against LPS-induced mouse BV-2 cells assessed as decrease in ROS production at 10 to 40 uM after 6 hrs by DCFH-DA fluorescence probe based flow cytometric analysis; type: functional, cell-based; details: dose 10-40 µM
Method in brief: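 BV2 cells with LPS 1 μg/mL and compound at 10, 20 or 40 μM for 6 h, then DCFH-DA 20 μM final for 30 min at 37 °C. Washed in cold PBS and read by flow cytometry, excitation 485 nm and emission 530 nm.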

[15] = test system: BV-2; test: Inhibition of LPS-induced TNFalpha production in mouse BV-2 cells after 24 hrs by ELISA; type: functional, cell-based; details: dose 10-40 µM
Method in brief: (§3)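 BV2 cells at 5×10^5 cells/mL stimulated with LPS 1 μg/mL; compound at 10, 20 or 40 μM final for 24 h, DMSO in blanks. Supernatant TNF-α and IL-10 measured by sandwich ELISA and PGE2 by competitive ELISA, OD at 450 nm; at least three independent experiments.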

[16] = test system: BV-2; test: Antiinflammatory activity against LPS-induced mouse BV-2 cells assessed as decrease in COX2 protein expression at 40 uM after 24 hrs by Western blot analysis; type: functional, cell-based
Method in brief: (§4)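 BV2 cells in DMEM with 10% FBS; LPS 1 μg/mL plus compound at 10, 20 or 40 μM final for 24 h. Lysates in RIPA with 1 mM PMSF; 30 μg protein on 8% SDS-PAGE and blotted for iNOS and COX-2, GAPDH as reference; ECL detection and densitometry; at least three independent experiments.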

[17] = test system: C6; test: Inhibition of LPS-induced TNFalpha production in rat C6 cells after 24 hrs by ELISA; type: functional, cell-based; details: dose 10-40 µM
Method in brief: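 C6 cells at 5×10^5 cells/mL stimulated with LPS 10 μg/mL; compound at 10, 20 or 40 μM final for 24 h. Supernatant TNF-α measured by sandwich ELISA at 450 nm; at least three independent experiments.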

[18] = test system: BV-2; test: Antiinflammatory activity against LPS-induced mouse BV-2 cells assessed as increase in IL-10 production at 40 uM after 24 hrs by ELISA; type: functional, cell-based; method in brief: as §3
[19] = test system: BV-2; test: Antiinflammatory activity against LPS-induced mouse BV-2 cells assessed as decrease in INOS protein expression at 40 uM after 24 hrs by Western blot analysis relative to control; type: functional; set-up: scale not given: the % may be the effect or the level left; method in brief: as §4
[20] = test system: BV-2; test: Antiinflammatory activity against LPS-induced mouse BV-2 cells assessed as decrease in iba-1 protein expression at 20 uM after 24 hrs by DAPI staining based confocal laser microscopic method; type: functional, cell-based
Method in brief: (§5)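 Cells on glass slides with compound at 20 μM final for 24 h: C6 with LPS 10 μg/mL stained for GFAP, BV2 with LPS 1 μg/mL stained for Iba-1. Fixed in 4% paraformaldehyde, blocked in 1% BSA/0.3% Triton X-100, primary antibody 1:100 overnight at 4 °C, secondary 1:200, DAPI mount, confocal imaging. Intensity given as % of LPS group, n = 3.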

[21] = test system: C6; test: Antiinflammatory activity against LPS-induced rat C6 cells assessed as decrease in GFAP protein expression at 20 uM after 24 hrs by DAPI staining based confocal laser microscopic method; type: functional, cell-based; method in brief: as §5

Prostaglandin G/H synthase 2 (Homo sapiens), sequence (P35354 whole entry, looked up): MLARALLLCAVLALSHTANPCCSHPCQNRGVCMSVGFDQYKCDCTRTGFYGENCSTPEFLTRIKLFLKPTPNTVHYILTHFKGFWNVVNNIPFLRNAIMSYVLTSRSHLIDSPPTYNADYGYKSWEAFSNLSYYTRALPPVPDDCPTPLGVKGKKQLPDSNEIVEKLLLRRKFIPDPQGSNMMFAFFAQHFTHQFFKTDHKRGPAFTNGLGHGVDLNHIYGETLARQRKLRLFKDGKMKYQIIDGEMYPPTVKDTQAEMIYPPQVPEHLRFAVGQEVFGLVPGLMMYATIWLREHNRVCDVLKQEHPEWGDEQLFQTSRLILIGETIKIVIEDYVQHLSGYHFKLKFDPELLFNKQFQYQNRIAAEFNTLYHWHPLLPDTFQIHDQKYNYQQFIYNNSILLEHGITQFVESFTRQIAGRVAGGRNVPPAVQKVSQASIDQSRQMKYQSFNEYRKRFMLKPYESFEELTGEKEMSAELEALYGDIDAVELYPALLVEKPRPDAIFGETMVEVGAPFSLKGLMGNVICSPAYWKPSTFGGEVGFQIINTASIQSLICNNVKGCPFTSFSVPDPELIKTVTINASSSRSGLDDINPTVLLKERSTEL

Row | SMILES | IC50 [1] [µM] | IC50 [2] [µM] | IC50 [3] [µM] | IC50 [4] [µM] | IC50 [5] [µM] | IC50 [7] [µM] | also measured
1 | O=C(NCCc1c[nH]c2ccccc12)c1cc2ccccc2cc1O | 13.2 | > 100 | 59 | 2.18 | > 100 | 39.2 | Ratio IC50 [6]: 18
2 | O=C(NCCc1c[nH]c2ccccc12)c1cc(Cl)ccc1O | > 40 | > 100 | > 40 | 10.4 | > 100 | > 40 | 
3 | COc1ccc2[nH]cc(CCNC(=O)c3ccccc3Nc3ccccc3)c2c1 | 7.61 | 89.3 | 19.9 | 2.76 | > 100 | 38.6 | Ratio IC50 [6]: 14
4 | COc1ccc2[nH]cc(CCNC(C)=O)c2c1 [MELATONIN] |  |  |  |  |  |  | half-life [8]: 32.4 min; EC50 [9]: > 40 µM; Cmax [10]: 1150 ng/mL; Tmax [11]: 11.4 min; Activity [12]: Toxic
5 | O=C(NCCc1c[nH]c2ccccc12)c1ccccc1O | > 40 | > 100 | 26.4 | > 40 | > 100 |  | 
6 | O=C(NCCc1c[nH]c2ccc(O)cc12)c1ccccc1O | > 40 | > 100 | > 40 | 0.8 | > 100 | 1.74 | Ratio IC50 [6]: 2.18
7 | Cc1ccc2[nH]cc(CCNC(=O)c3ccccc3Nc3ccccc3)c2c1 |  | 87.9 |  | 1.47 | 64.6 | 27 | Ratio IC50 [6]: 18.4
8 | CN(C)c1ccccc1C(=O)NCCc1c[nH]c2ccccc12 | > 40 | > 100 | 22.9 | > 40 | > 100 |  | 
9 | Cc1ccc(O)c(C(=O)NCCc2c[nH]c3ccccc23)c1 | > 40 | > 100 | > 40 | > 40 | > 100 | > 40 | 
10 | Cc1cccc(Nc2ccccc2C(=O)NCCc2c[nH]c3ccccc23)c1C |  | 95.2 |  | 2.31 | 55.1 |  | 
11 | Cc1c(Cl)cccc1Nc1ccccc1C(=O)NCCc1c[nH]c2ccccc12 |  | 71.1 |  | 14.5 | 54.6 |  | 
12 | NCCc1c[nH]c2ccc(O)cc12 [SEROTONIN] |  |  |  |  |  |  | EC50 [9]: 0.63 µM
13 | O=C(NCCc1c[nH]c2ccccc12)c1ccc(O)cc1O | > 40 | > 100 | > 40 | 25 | > 100 | > 40 | 
14 | COc1ccc2[nH]cc(CCNC(=O)c3ccccc3Nc3cccc(Cl)c3C)c2c1 |  | 62.4 |  | > 40 | > 100 |  | 
15 | O=C(NCCc1c[nH]c2ccccc12)c1ccc(F)cc1O | > 40 | > 100 | > 40 | > 40 | > 100 | > 40 | 
16 | Cc1ccc2[nH]cc(CCNC(=O)c3ccccc3Nc3cccc(Cl)c3C)c2c1 |  | 66.1 |  | 9.72 | 73.7 |  | 
17 | CN(c1ccccc1)c1ccccc1C(=O)NCCc1c[nH]c2ccccc12 |  | 28.5 |  | > 40 | 7.98 |  | 
18 | CN(C)c1ccccc1C(=O)NCCc1c[nH]c2ccc(O)cc12 | > 40 | > 100 | > 40 | 0.57 | > 100 |  | 
19 | O=C(O)c1ccccc1O [SALICYLIC ACID] |  |  |  | > 40 |  | > 40 | Activity [12]: Toxic; Activity [13]: Active
20 | O=C(NCCc1c[nH]c2ccccc12)c1ccccc1Nc1ccccc1 | 15.3 | 115 | 25.9 | 2.62 | > 100 | 0.47 | Activity [14]: Active; inhibition [15]: Dose-dependent effect; Activity [16]: Active; inhibition [17]: Dose-dependent effect; EC50 [9]: > 100 µM; Activity [18]: inactive; Activity [19]: 66%; Ratio IC50 [6]: 0.18; Activity [20]: Active; Activity [21]: Active
21 | Cc1cccc(Nc2ccccc2C(=O)NCCc2c[nH]c3ccc(O)cc23)c1C |  | 80.5 |  | 1.4 | 56.4 |  | 
22 | O=C(NCCc1c[nH]c2ccc(Cl)cc12)c1ccccc1Nc1ccccc1 |  | 79.3 |  | 0.58 | 62.4 | 1.34 | Ratio IC50 [6]: 2.31
23 | CNc1ccccc1C(=O)NCCc1c[nH]c2ccccc12 | > 40 | > 100 | > 40 | > 40 | > 100 | > 40 | 
24 | Cc1ccc2[nH]cc(CCNC(=O)c3ccccc3O)c2c1 | > 40 | > 100 | > 40 | > 40 | > 100 | > 40 | 
